For orientation: IC50 means the midpoint of a concentration-inhibition curve. One may read the EC50 as the concentration needed to bring the measured effect to its halfway point.

Structures are written as SMILES.

In data set [1] the target is T1, Prostaglandin E2 receptor EP3 subtype (Homo sapiens, UniProt P43115).
T1 sequence (P43115 whole entry): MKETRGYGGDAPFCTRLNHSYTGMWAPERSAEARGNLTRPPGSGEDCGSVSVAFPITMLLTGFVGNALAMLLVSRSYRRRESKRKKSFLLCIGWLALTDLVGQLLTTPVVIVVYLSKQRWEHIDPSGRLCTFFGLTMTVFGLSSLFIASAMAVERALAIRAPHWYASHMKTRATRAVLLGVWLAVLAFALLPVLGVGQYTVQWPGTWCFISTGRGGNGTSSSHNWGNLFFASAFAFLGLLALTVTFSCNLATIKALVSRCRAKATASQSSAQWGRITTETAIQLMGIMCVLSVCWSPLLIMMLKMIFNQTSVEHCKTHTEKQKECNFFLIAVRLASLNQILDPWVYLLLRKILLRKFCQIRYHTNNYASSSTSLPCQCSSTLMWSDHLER
Briefly: Displacement of [3H]PGE2 from human EP3 receptor at 20 uM in presence of normal buffer.

A short description of data set [2]: Metabolic stability in dog liver microsome assessed as compound remaining at 5 uM after 30 mins. The note with it: liver microsomes, read-out: Stability. The data set is classed as ADME, Canis lupus familiaris. The gist of the method: (§1)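 Liver microsomes at 0.8 mg/mL protein incubated with compound at 5 µM. Percent parent remaining after 30 min measured by LC–MS/MS.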
In general terms: Liver microsomes are vesicles of endoplasmic reticulum, rich in cytochrome P450 enzymes.

The nature of data set [3]: Antiplatelet activity against rat platelet assessed as platelet aggregation. The data set is classed as functional, cell-based.
The nature of data set [4]: Metabolic stability in human liver microsome assessed as compound remaining at 5 uM after 30 mins. Particulars: liver microsomes, read-out: Stability. The data set is classed as ADME. The gist of the method:
as §1

The subject of another data set is Mus musculus. The data set can be described thus: Plasma concentration in NMRI mouse at 2 mg/kg, iv. The data set is classed as ADME, organism-based. Further details: dose 2 mg/kg, route intravenous. Particulars: in vivo. The gist of the method: (§2)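 Mouse iv exposure screen. Plasma and brain concentrations sampled 15 min after dosing.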
Data set [5] deals with T1, Prostaglandin E2 receptor EP3 subtype. Briefly: Displacement of [3H]PGE2 from human EP3 receptor at 20 uM in presence of 10% human serum. Background: In a radioligand displacement assay an active substance lowers the binding of a labelled ligand.
Data set [6] deals with T2, Prostaglandin E2 receptor EP3 subtype (Homo sapiens) (UniProt P43115).
T2 sequence (whole entry): T1 sequence (P43115 whole entry)
The data set can be described thus: Ratio IC50 for human EP3 receptor in presence of human serum to IC50 for human EP3 in absence of human serum.

The next data set deals with Brain. Briefly: Brain concentration in NMRI mouse at 2 mg/kg, iv. The data set is classed as ADME, organism-based. Further details: dose 2 mg/kg, route intravenous. The note with it: in vivo. The gist of the method: as §2
A short description of data set [7]: Antiplatelet activity against human platelet assessed as platelet aggregation. The data set is classed as functional, cell-based.
Data set [8] can be described thus: Metabolic stability in rat liver microsome assessed as compound remaining at 5 uM after 30 mins. The data set is classed as ADME. The note with it: liver microsomes, read-out: Stability. The procedure, abridged:
as §1

Data set [9] can be described thus: Metabolic stability in monkey liver microsome assessed as compound remaining at 5 uM after 30 mins. The data set is classed as ADME, Macaca mulatta. The note with it: rhesus monkey, liver microsomes; read-out: Stability. The procedure, abridged:
as §1

The target in data set [10] is Prostaglandin E2 receptor EP4 subtype (Homo sapiens, UniProt P35408). Briefly: Displacement of radioligand from EP4 receptor.
The next data set has as its target Prostacyclin receptor (Homo sapiens, UniProt P43119). Briefly: Displacement of radioligand from IP receptor.
Data set [11] deals with T3, Prostaglandin E2 receptor EP1 subtype (Homo sapiens, UniProt P34995).
T3 sequence (P34995 whole entry): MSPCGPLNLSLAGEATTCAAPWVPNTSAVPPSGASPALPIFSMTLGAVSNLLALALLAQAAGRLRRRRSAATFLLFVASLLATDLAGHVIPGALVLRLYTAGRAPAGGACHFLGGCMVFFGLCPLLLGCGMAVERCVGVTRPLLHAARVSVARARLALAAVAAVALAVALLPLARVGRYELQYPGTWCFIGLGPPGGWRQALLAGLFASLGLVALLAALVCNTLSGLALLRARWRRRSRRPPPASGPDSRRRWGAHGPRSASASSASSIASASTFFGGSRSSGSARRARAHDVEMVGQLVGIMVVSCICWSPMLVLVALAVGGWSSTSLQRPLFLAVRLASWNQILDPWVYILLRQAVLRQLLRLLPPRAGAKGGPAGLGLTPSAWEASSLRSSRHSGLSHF
The data set can be described thus: Displacement of radioligand from EP1 receptor.

The nature of data set [12]: Metabolic stability in mouse liver microsome assessed as compound remaining at 5 uM after 30 mins. The data set is classed as ADME. Particulars: liver microsomes, read-out: Stability. The procedure, abridged: as §1
For data set [13], the target named is Prostaglandin F2-alpha receptor (Homo sapiens, UniProt P43088). Briefly: Displacement of radioligand from FP receptor.
Data set [14] concerns the target Prostaglandin E2 receptor EP2 subtype (Homo sapiens, UniProt P43116). Briefly: Displacement of radioligand from EP2 receptor.
The target in data set [15] is T1, Prostaglandin E2 receptor EP3 subtype. Briefly: Antagonist activity at human EP3-2 receptor expressed in CHOK1 cells. The data set is classed as functional, cell-based, CHO-K1. The procedure, abridged:
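Stably transfected CHO-K1 cells expressing hEP3II, plated at 10⁵ cells/well and cultured overnight at 37 °C, 5% CO2. Washed with PBS, pre-incubated 30 min at 37 °C in serum-free medium with 1 mM IBMX. Stimulated with PGE2 (5×10⁻⁹ M) plus forskolin (5×10⁻⁶ M) ± compound (10⁻⁴–10⁻¹³ M) for 10 min at 37 °C. cAMP measured by EIA; EC50 from sigmoid non-linear regression.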

Chain of Prostaglandin E2 receptor EP2 subtype (P43116 whole entry): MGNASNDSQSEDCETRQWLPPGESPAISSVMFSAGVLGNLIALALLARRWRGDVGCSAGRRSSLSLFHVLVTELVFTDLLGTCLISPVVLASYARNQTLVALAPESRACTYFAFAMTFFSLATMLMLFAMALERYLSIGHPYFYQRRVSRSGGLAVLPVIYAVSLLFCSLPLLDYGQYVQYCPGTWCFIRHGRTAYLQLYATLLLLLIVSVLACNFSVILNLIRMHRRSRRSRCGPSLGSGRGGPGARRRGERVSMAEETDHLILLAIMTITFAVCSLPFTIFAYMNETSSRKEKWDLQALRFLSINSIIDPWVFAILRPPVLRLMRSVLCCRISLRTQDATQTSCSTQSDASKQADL
Chain of Prostaglandin F2-alpha receptor (P43088 whole entry): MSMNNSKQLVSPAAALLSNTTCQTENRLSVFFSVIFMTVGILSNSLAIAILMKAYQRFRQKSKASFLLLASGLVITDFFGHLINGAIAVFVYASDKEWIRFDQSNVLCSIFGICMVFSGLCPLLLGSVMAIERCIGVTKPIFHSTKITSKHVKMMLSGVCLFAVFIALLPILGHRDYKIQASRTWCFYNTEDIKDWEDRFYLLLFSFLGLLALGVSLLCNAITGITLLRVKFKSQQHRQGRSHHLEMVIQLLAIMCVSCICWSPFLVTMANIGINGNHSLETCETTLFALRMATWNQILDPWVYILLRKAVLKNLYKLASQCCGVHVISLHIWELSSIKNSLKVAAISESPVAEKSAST
Chain of Prostacyclin receptor (P43119 whole entry): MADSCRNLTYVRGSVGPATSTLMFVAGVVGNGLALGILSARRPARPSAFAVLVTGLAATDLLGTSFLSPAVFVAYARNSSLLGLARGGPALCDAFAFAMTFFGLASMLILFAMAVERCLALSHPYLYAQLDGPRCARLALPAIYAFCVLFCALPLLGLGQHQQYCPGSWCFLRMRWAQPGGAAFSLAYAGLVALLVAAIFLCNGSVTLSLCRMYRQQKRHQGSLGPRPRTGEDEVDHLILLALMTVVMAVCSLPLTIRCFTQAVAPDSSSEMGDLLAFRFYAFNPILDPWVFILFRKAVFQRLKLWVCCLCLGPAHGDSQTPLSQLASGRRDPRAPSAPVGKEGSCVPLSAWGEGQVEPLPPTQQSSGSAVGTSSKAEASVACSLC
Chain of Prostaglandin E2 receptor EP4 subtype (P35408 whole entry): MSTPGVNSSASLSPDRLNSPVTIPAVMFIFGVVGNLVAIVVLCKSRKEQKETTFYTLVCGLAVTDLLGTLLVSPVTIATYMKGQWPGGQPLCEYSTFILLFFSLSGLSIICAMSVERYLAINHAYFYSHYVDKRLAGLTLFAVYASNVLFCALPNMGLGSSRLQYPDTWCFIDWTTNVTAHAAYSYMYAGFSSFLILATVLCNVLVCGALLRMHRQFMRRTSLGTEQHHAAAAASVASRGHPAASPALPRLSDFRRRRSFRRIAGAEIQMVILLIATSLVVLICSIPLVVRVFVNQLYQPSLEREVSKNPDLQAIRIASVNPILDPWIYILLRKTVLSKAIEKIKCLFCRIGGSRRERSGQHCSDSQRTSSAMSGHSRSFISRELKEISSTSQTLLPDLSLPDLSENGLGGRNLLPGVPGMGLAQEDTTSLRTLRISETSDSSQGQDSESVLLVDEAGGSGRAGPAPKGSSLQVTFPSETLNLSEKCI

In the case of `Cn1cc(/C=C/C(=O)NS(=O)(=O)c2cc(F)c(F)cc2F)c2c(Oc3ccc4ccccc4c3)cccc21`, the IC50 in data set [1] turned out to be 9.2 nM; in [5], 28 nM. The remaining at 0.5 h, 5 µM stood at 90.4% in data set [2], 91.2% in data set [4] and 32% in data set [8]. Moreover, the EC50 in data set [3] was 11.6 nM; in data set [7] it was 8.1 nM. Besides, the Cp with Mus musculus worked out at 1518 ng/mL. The Ratio IC50 in data set [6] turned out to be 3.1. In the data set with Brain, the Drug uptake turned out to be 29.1 ng/mL.

`Cn1cc(/C=C/C(=O)NS(=O)(=O)c2ccc(F)c(F)c2)c2c(Oc3ccc4ccccc4c3)cccc21`: the remaining at 0.5 h, 5 µM in data set [9] was determined as 59%; in data set [2], 69.7%; in data set [4], 63.6%; in [12] it was 62%; in [8], 24.6%. Moreover, the IC50 came to 7.4 nM in data set [1]; 12500 nM in data set [10]; 1880 nM on Prostacyclin receptor; 1420 nM in data set [11]; 15.9 nM in data set [5]; 3590 nM in data set [13]. The compound also showed an IC50 in data set [14] of 12500 nM. Further, the EC50 in data set [3] was determined as 12.8 nM. Further, the Cp with Mus musculus was 3420 ng/mL. Further, in [6], the Ratio IC50 turned out to be 2.1. Also, the Drug uptake with Brain came out at 55.7 ng/mL.

For the compound `Cn1cc(/C=C/C(=O)NS(=O)(=O)c2ccc(F)c(F)c2)c2c(Oc3ccc(F)c(Cl)c3)cccc21`, the IC50 in data set [1] is 26.9 nM; in data set [10], above 10000 nM; at Prostacyclin receptor it was 4100 nM; in data set [5] it was 81.5 nM; in data set [13] it was 1820 nM; in [14] it was above 10000 nM. The results for the remaining at 0.5 h, 5 µM in [4] and in [8] were 91.5% and 32%, respectively. Besides, in [6], the Ratio IC50 came to 3.

Take `Cn1cc(/C=C/C(=O)NS(=O)(=O)c2ccc(F)c(F)c2)c2c(Oc3ccc(Cl)cc3F)cccc21`: the IC50 in data set [1] was 7.2 nM; in data set [10], above 10000 nM; on Prostacyclin receptor, above 10000 nM; in data set [11] it was above 10000 nM; in data set [5] it was 124 nM; in data set [13], 3190 nM. The same compound came in with an IC50 in data set [14] above 10000 nM. Further, the figures for the remaining at 0.5 h, 5 µM in [4] and in [8] were 113% and 40%, respectively. Further, the Ratio IC50 in [6] stood at 17.2.

With `Cn1cc(/C=C/C(=O)NS(=O)(=O)c2cccc(Cl)c2)c2c(Oc3ccc4ccccc4c3)cccc21`, the 50% inhibitory concentration (IC50) worked out at 15.7 nM in data set [1] and 35 nM in [5]. The values for the remaining at 0.5 h, 5 µM in data set [2], in [4] and in data set [8] were 80.6%, 79% and 33.3%, respectively. In addition, the Ratio IC50 in data set [6] is 2.2.

`Cn1cc(/C=C/C(=O)NS(=O)(=O)c2ccc(F)c(F)c2)c2c(Oc3ccc(Cl)cc3Cl)cccc21`: the remaining at 0.5 h, 5 µM in data set [9] stood at 53.8%; in data set [2], 104%; in data set [4] it was 74.7%; in [12] it was 69%; in data set [8], 30.6%. For the same compound, the IC50 in data set [1] came out at 11.8 nM; in [10], 14600 nM; in data set [11], 3860 nM; in [5], 23.7 nM; in data set [13], 1970 nM; in data set [14], 9600 nM. In addition, the Ratio IC50 in data set [6] amounted to 2. The same compound came in with an EC50 in data set [15] of 26.1 nM.

The values are drawn from ChEMBL document CHEMBL1153263, “3-Acrylamide-4-aryloxyindoles: synthesis, biological evaluation and metabolic stability of potent and selective EP3 receptor antagonists” (Bioorg Med Chem Lett, 2009).
